Here are results for 4 molecules from ChEMBL document CHEMBL5674881, “The therapeutic properties of resminostat for hepatocellular carcinoma” (2018).

The test system of assay [1] is Hep 3B2. In words: Anti-proliferative activity against human Hep3B cells assessed as reduction in cell viability at 20 uM incubated for 24 hrs by Fluoro Fire-Blue ProViaTox assay. It is filed as functional, cell-based.
Assay [2] relates to Hep 3B2. Nature of the assay: Anti-proliferative activity against human Hep3B cells assessed as reduction in cell viability at7 nM incubated for 24 hrs by Fluoro Fire-Blue ProViaTox assay. Conditions: dose 7.0 nM. The class given is functional, cell-based.
Assay [3] deals with Hep 3B2. In words: Anti-proliferative activity against human Hep3B cells assessed as reduction in cell viability at 1 uM incubated for 24 hrs by Fluoro Fire-Blue ProViaTox assay. It is filed as functional, cell-based.
Assay [4] has as its system Hep 3B2. In words: Downregulation of HDAC1 expression in human Hep3B cells at 50 nM incubated for 24 hrs by qRT-PCR analysis. The class given is functional, cell-based.
The test system of assay [5] is Hep 3B2. In words: Antiinflammatory activity against human Hep3B cells assessed as reduction in nuclear protein expression level of p65 […] at 50 nM incubated for 24 hrs in presence of SGBS CM by […] analysis. It is filed as functional, cell-based. The method in brief: (§1)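 Hep3B treated 24 h with 17-AAG 50 nM, alone, with 30% SGBS conditioned medium, or with resminostat 80 nM. p65 RNA measured by RT-PCR. Nuclear p65 protein measured by transcription-factor ELISA: nuclear extract bound to NFκB consensus-duplex plate for 1 h at room temperature, then anti-p65 and HRP secondary antibodies, then chemiluminescence read. n = 3.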
For orientation: Real-time PCR tracks product formation cycle by cycle.

Assay [6] has as its system Hep 3B2. In words: Antiinflammatory activity against human Hep3B cells assessed as reduction in nuclear protein expression level of p65 […] at 50 nM incubated for 24 hrs by […] analysis. The class given is functional, cell-based. Put shortly:
as §1

The test system of assay [7] is Hep 3B2. In words: Antiinflammatory activity against human Hep3B cells assessed as reduction in p65 RNA expression level at 50 nM incubated for 24 hrs in presence of SGBS CM by qRT-PCR analysis. It is filed as functional, cell-based. The method in brief:
as §1

Assay [8] deals with Hep 3B2. Nature of the assay: Downregulation of HDAC2 expression in human Hep3B cells at 50 nM incubated for 24 hrs by qRT-PCR analysis. It is filed as functional, cell-based.
In assay [9] the test system is Hep 3B2. Nature of the assay: Antiinflammatory activity against human Hep3B cells assessed as reduction in resminostat-induced p65 RNA expression level at 50 nM incubated for 24 hrs by qRT-PCR analysis relative to control. Details: scale not given: the % may be the effect or the level left. It is filed as functional. Put shortly:
as §1

In assay [10] the test system is Hep 3B2. In words: Anti-proliferative activity against human Hep3B cells assessed as reduction in cell viability at 50 nM measured after 24 hrs by Fluoro Fire-Blue ProViaTox assay. The class given is functional, cell-based.

The source made the active and inactive calls. The rule behind the calls is not given here.

As for `Nc1nccc2c1ncn2[C@@H]1C=C(CO)[C@@H](O)[C@H]1O`, in the assay on Hep 3B2 [1], the outcome was Active.

For `CCCc1cc(C)[nH]c(=O)c1CNC(=O)c1cc(-c2ccnc(N3CCN(C)CC3)c2)cc2c1cnn2C(C)C`, the result with Hep 3B2 [2] was Active.

Consider `COc1cccc2c1C(=O)c1c(O)c3c(c(O)c1C2=O)C[C@@](O)(C(=O)CO)C[C@@H]3O[C@H]1C[C@H](N)[C@H](O)[C@H](C)O1`, for which the result in the assay on Hep 3B2 [3] was Active.

On to `C=CCNC1=C2C[C@@H](C)C[C@H](OC)[C@H](O)[C@@H](C)/C=C(\C)[C@H](OC(N)=O)[C@@H](OC)/C=C\C=C(/C)C(=O)NC(=CC1=O)C2=O` [TANESPIMYCIN], for which the result in the assay on Hep 3B2 [4], with Hep 3B2 [5], in the assay on Hep 3B2 [6], with Hep 3B2 [7], in the assay with Hep 3B2 [8] and in the assay with Hep 3B2 [10] was Active. Besides, the Activity in the assay on Hep 3B2 [9] was determined as 100%.
